The values below come from ChEMBL document CHEMBL3045540, “Naphthalenones from a Perenniporia sp. inhabiting the larva of a phytophagous weevil, Euops chinesis” (2012).

Converted amounts (≈) assume the structure as drawn. The source made the active and inactive calls. The rule behind the calls is not given here.

In general, MIC refers to the lowest concentration that inhibits growth of the organism.

The subject of test [1] is Fusarium graminearum. Put plainly: Antifungal activity against Fusarium graminearum CGMCC 3.2873 after 48 hr by Alamar blue assay. The class given is functional. The conditions noted are these: CGMCC 3.2873, 48 h. An outline of the steps: (§1)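 NCCLS-based broth microdilution, run in triplicate. Fungi were kept on PDA, and the inoculum was grown in broth at 28 °C for 48 h, then set to a final 10^4 hyphae/mL in PDB. Samples were serially diluted from a 10 mg/mL DMSO stock, with 10% Alamar blue as indicator, and incubated at 28 °C for 48 h. Fluorescence was read at 544/590 nm. MIC was the lowest concentration giving complete growth inhibition.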
On the technique in general: Resazurin is reduced to fluorescent resorufin, in cell work by metabolically active cells.

The test system of test [2] is Alternaria longipes. Put plainly: Antifungal activity against Alternaria longipes CGMCC 3.2875 after 48 hr by Alamar blue assay. The class given is functional. The following applies: CGMCC 3.2875, 48 h. An outline of the steps: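 Run in triplicate per NCCLS recommendations. The strain was grown on PDA, and inoculum came from broth cultures (28 °C, 48 h), with a final suspension of 10^4 hyphae/mL in PDB. Samples were serially diluted from a 10 mg/mL DMSO stock, with 10% Alamar blue as indicator. After 28 °C for 48 h, fluorescence was read at Ex/Em 544/590 nm. MIC is the lowest concentration giving complete growth inhibition, taken from inhibition-versus-concentration plots.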

In test [3] the test system is Verticillium albo-atrum. Briefly: Antifungal activity against Verticillium albo-atrum CGMCC 3.4306 after 48 hr by Alamar blue assay. The class given is functional. The conditions noted are these: CGMCC 3.4306, 48 h. An outline of the steps: as §1
Test [4] deals with Fusarium verticillioides. Put plainly: Antifungal activity against Fusarium verticillioides CGMCC 3.2835 after 48 hr by Alamar blue assay. The class given is functional. The conditions noted are these: CGMCC 3.2835, 48 h. An outline of the steps:
as §1

The test system of test [5] is Fusarium oxysporum. Briefly: Antifungal activity against Fusarium oxysporum CGMCC 3.2830 after 48 hr by Alamar blue assay. The class given is functional. The conditions noted are these: CGMCC 3.2830, 48 h. In a few lines:
as §1

Test [6] concerns Fusarium graminearum. Briefly: Antifungal activity against Fusarium graminearum CGMCC 3.2873 at 20 ug/ml after 48 hr by Alamar blue assay. The class given is functional, organism-based.
Test [7] has as its system Fusarium verticillioides. Put plainly: Antifungal activity against Fusarium verticillioides CGMCC 3.2835 at 20 ug/ml after 48 hr by Alamar blue assay. The class given is functional, organism-based.
Test [8] concerns Verticillium albo-atrum. Briefly: Antifungal activity against Verticillium albo-atrum CGMCC 3.4306 at 20 ug/ml after 48 hr by Alamar blue assay. The class given is functional, organism-based.
Test [9] deals with Fusarium oxysporum. Put plainly: Antifungal activity against Fusarium oxysporum CGMCC 3.2830 at 20 ug/ml after 48 hr by Alamar blue assay. The class given is functional, organism-based.
For test [10], the system named is Alternaria longipes. Briefly: Antifungal activity against Alternaria longipes CGMCC 3.2875 at 20 ug/ml after 48 hr by Alamar blue assay. The class given is functional, organism-based.

In the case of `CCc1c(OC)cc2c(c1O)C(=O)C=C(OC)[C@@]21C[C@@H](O)C(=O)O1` [PERENNIPORIDE A], the MIC with Fusarium graminearum [1] is 20 mg/L (≈ 59.8 µM); with Alternaria longipes [2] it was 10 mg/L (≈ 29.9 µM); with Verticillium albo-atrum [3] it was 20 mg/L (≈ 59.8 µM); in the test with Fusarium verticillioides [4], 20 mg/L (≈ 59.8 µM); in the test with Fusarium oxysporum [5], 10 mg/L (≈ 29.9 µM).
Regarding `CCc1c(OC)cc2c(c1O)C(=O)C=C(OC)[C@@]2(O)C[C@@H](O)C(=O)OC`, the result with Fusarium graminearum [6], in the test with Fusarium verticillioides [7], in the test on Verticillium albo-atrum [8], in the test with Fusarium oxysporum [9] and with Alternaria longipes [10] was inactive.
On to `CCc1c(OC)cc2c(c1O)C(=O)C[C@]1(OC)OC(=O)[C@H](O)C[C@@]21O`, for which the outcome with Fusarium graminearum [6], in the test on Fusarium verticillioides [7], with Verticillium albo-atrum [8], in the test with Fusarium oxysporum [9] and in the test on Alternaria longipes [10] was inactive.
Take `CCc1c(OC)cc2c(c1O)C(=O)C[C@@]1(OC)O[C@@H](C(=O)OC)C[C@@]21O`: the result in the test on Fusarium graminearum [6], with Fusarium verticillioides [7], in the test on Verticillium albo-atrum [8], with Fusarium oxysporum [9] and in the test with Alternaria longipes [10] was inactive.
`COC(=O)Nc1nc2ccccc2[nH]1` [CARBENDAZIM]: the MIC was 2.5 mg/L (≈ 13.1 µM) against Fusarium graminearum [1], 0.63 mg/L (≈ 3.3 µM) with Verticillium albo-atrum [3], 0.63 mg/L (≈ 3.3 µM) in the test on Fusarium verticillioides [4] and 0.63 mg/L (≈ 3.3 µM) against Fusarium oxysporum [5]. Further, in the test on Alternaria longipes [10], the result was inactive.
